Data reported in publication PMC11290325 (Chemical Science, 2024).
Each block holds one compound with its values, some of them ahead of it. Where a SMILES comes first, the peptide text is derived from it.

Legend:
hKeap1 = hKeap1 (Homo sapiens, UniProt Q14145); experiment: BLI binding to hKeap1; conditions: Hk2 and Hk3 tested up to 100 μM
NEK7 = NEK7 (Homo sapiens, UniProt Q8TDX7); experiment: BLI binding to NEK7
M13 phages = experiment: Phage infectivity; parameters: species or system M13 bacteriophage; conditions: PBS pH 7.4, 20 min, room temperature
Method in brief: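 M13 phages displaying an N-terminal KGGSC pIII peptide with a factor Xa site were grown in E. coli TG1 and PEG-purified. They were then TCEP-reduced, factor Xa-digested and blocked with CBT (0.5 mM). After CBT removal and buffer exchange, they were treated with OPA at 100, 300 or 500 µM in PBS pH 7.4 for 20 min at room temperature. Titers (cfu) were measured after each stage by infecting TG1.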

PTP1B [1] = target: T1, PTP1B (Homo sapiens, UniProt P18031); experiment: Bio-Layer Interferometry; type: binding
T1 sequence (P18031 1-435): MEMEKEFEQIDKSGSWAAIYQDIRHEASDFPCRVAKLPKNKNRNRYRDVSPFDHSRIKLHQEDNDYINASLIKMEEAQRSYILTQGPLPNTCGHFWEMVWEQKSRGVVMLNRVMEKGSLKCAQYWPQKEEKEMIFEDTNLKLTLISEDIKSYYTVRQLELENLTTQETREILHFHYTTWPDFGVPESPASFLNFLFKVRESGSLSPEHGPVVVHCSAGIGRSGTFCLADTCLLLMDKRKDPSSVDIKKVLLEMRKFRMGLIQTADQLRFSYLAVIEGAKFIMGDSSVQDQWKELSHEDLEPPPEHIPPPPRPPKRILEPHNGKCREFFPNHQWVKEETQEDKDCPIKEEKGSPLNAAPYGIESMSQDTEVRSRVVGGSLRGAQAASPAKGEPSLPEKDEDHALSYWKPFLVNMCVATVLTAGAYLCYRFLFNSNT
Method in brief: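 Bio-layer interferometry […]. Wavelength shift and kinetic parameters were recorded. Kd was obtained by curve fitting. Cyclic peptides were made by OPA treatment of purified SPPS linear precursors.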

PTP1B [2] = target: T1, PTP1B; experiment: in vitro enzyme inhibition of PTP1B; type: biochemical

hKeap1, sequence (Q14145 whole entry): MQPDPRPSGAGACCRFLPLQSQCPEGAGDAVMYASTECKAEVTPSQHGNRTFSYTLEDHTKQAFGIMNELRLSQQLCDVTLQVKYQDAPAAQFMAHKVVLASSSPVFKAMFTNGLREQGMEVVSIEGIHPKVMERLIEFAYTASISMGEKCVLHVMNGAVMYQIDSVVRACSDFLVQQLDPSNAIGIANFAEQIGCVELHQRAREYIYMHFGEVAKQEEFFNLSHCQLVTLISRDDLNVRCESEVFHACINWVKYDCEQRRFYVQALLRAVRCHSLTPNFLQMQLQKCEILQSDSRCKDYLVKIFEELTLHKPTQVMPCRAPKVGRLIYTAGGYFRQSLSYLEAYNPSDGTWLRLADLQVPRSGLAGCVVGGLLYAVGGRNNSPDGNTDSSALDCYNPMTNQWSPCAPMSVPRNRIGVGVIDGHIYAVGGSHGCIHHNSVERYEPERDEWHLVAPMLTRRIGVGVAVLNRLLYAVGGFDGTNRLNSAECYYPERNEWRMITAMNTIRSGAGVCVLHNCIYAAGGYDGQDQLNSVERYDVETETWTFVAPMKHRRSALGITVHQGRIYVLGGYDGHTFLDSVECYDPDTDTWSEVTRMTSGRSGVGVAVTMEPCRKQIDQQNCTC
NEK7, sequence (Q8TDX7 whole entry): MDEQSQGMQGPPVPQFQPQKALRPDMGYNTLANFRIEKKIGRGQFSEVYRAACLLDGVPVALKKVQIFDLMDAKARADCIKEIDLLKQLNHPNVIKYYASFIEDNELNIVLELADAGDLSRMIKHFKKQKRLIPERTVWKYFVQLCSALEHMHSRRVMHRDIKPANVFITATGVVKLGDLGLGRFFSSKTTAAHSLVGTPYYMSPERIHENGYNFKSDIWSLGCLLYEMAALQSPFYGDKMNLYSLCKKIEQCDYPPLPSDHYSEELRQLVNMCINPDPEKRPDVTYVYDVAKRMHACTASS

Compound: O=Cc1ccccc1C=O [OPA, ortho-phthalaldehyde]
impact on M13 phages in cfus (M13 phages; OPA concentration below 300 μM): no significant impact | reduction in infectivity compared to untreated phage supernatant (M13 phages; OPA surpassing the 500 μM threshold): over 20 fold

Compound: Ac-KLFLHWARC-NH2 [M2_SS]
binding to PTP1B (in words) (PTP1B [1]; BLI): unable to bind

Compound: Ac-KTFLHWRYC-NH2 [M1_SS]
IC50 (PTP1B [2]): 54.8 ± 4.21 µM | Kd (PTP1B [1]): 9.2 ± 0.9 µM | reduction in affinity compared to its cyclic counterpart (PTP1B [1]; BLI, linear precursor vs cyclic M1_OPA): four-fold

More lines, now with the values ahead:

binding to hKeap1 (in words) (hKeap1): did not exhibit significant affinity
Compound: CC(=O)N[C@H]1CCCCn2cc3ccccc3c2SC[C@@H](C(N)=O)NC(=O)[C@H](CCC(=O)O)NC(=O)CNC(=O)[C@H]([C@@H](C)O)NC(=O)[C@H](CC(=O)O)NC(=O)[C@@H]2CCCN2C(=O)[C@H](CC(=O)O)NC(=O)[C@H](CC(C)C)NC1=O [Hk2] (HELM PEPTIDE1{[ac].[O=C([C@H](CCCCn1cc2ccccc2c1[*:3])N[*:1])[*:2]].L.D.P.D.T.G.E.C.[am]}$PEPTIDE1,PEPTIDE1,2:R3-10:R3$$$V2.0)

binding to hKeap1 (in words) (hKeap1): did not exhibit significant affinity
Compound: CC(=O)N[C@H]1CCCCn2cc3ccccc3c2SC[C@@H](C(N)=O)NC(=O)CNC(=O)[C@H](CCC(=O)O)NC(=O)CNC(=O)[C@H]([C@@H](C)O)NC(=O)[C@H](C)NC(=O)[C@H]([C@@H](C)O)NC(=O)[C@H](CCC(N)=O)NC1=O [Hk3] (HELM PEPTIDE1{[ac].[O=C([C@H](CCCCn1cc2ccccc2c1[*:3])N[*:1])[*:2]].Q.T.A.T.G.E.G.C.[am]}$PEPTIDE1,PEPTIDE1,2:R3-10:R3$$$V2.0)

binding to NEK7 (in words) (NEK7): low binding capacity
Compound: CC[C@H](C)[C@@H]1NC(=O)[C@H](CC(C)C)NC(=O)[C@@H]2CCCN2C(=O)[C@H](Cc2ccccc2)NC(=O)[C@H](CC(C)C)NC(=O)[C@H](CC(C)C)NC(=O)[C@@H](NC(C)=O)CCCCn2cc3ccccc3c2SC[C@@H](C(N)=O)NC(=O)[C@H](CC(N)=O)NC1=O [N3] (HELM PEPTIDE1{[ac].[O=C([C@H](CCCCn1cc2ccccc2c1[*:3])N[*:1])[*:2]].L.L.F.P.L.I.N.C.[am]}$PEPTIDE1,PEPTIDE1,2:R3-10:R3$$$V2.0)

binding to hKeap1 (in words) (hKeap1): no interaction
Compound: Ac-KQTATGRGC-NH2 [Hk1_SS]
